Holding throughout (assay type): cell-based
The target of test [1] is Mitogen-activated protein kinase kinase kinase 11 (Homo sapiens) (UniProt Q16584). Nature of the test: Induction of degradation of DOX-inducible MLK3 (unknown origin) overexpressed in human MCF7 cells at 0.5 to 1 uM measured after 24 hrs by immunoblot analysis. To be noted: dose 0.5-1 µM.
The target is the same in test [2]. Nature of the test: Induction of degradation of DOX-inducible MLK3 (unknown origin) overexpressed in human MDA-MB-468 cells at 0.5 to 1 uM measured after 24 hrs by immunoblot analysis. The following applies: dose 0.5-1 µM. In general terms: In western blotting, separated proteins are transferred to a membrane and probed.
Test [3] addresses T1, von Hippel-Lindau disease tumor suppressor/Mitogen-activated protein kinase kinase kinase 11 (Homo sapiens, UniProt Q16584+P40337). Nature of the test: PROTAC activity at VHL/MLK3 in human MCF7 cells assessed as protein degradation at 1 uM measured after 24 hrs by immunoblot analysis. Put shortly:
(§1)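 MCF-7 and MDA-MB-468 cells were treated for 24 h across 0.1–5 μM, with DMSO as control. MLK3 was immunoblotted and quantified as percent remaining versus concentration, from which DC50 and Dmax were derived.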

For test [4], the target named is T1, von Hippel-Lindau disease tumor suppressor/Mitogen-activated protein kinase kinase kinase 11. Nature of the test: PROTAC activity at VHL/MLK3 in human MDA-MB-468 cells assessed as protein degradation at 1 uM measured after 24 hrs by immunoblot analysis. In a few lines:
as §1

Test [5] shares this target. Nature of the test: PROTAC activity at VHL/DOX-inducible MLK3 (unknown origin) overexpressed in human HCC1806 cells assessed as protein degradation at 0.25 to 1 uM measured after 24 hrs by immunoblot analysis. The following applies: dose 0.25-1 µM.

Activity calls are given as the source filed them. The calls are words filed in the database; no cut-off is given here.

T1 sequence (P40337 whole entry, looked up): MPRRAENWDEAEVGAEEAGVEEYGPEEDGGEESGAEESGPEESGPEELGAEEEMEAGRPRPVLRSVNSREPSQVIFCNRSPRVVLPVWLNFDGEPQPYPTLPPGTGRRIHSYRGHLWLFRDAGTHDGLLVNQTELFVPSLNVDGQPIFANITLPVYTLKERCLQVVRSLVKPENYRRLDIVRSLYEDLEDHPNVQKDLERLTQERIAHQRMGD
T1 sequence (Q16584 whole entry, looked up): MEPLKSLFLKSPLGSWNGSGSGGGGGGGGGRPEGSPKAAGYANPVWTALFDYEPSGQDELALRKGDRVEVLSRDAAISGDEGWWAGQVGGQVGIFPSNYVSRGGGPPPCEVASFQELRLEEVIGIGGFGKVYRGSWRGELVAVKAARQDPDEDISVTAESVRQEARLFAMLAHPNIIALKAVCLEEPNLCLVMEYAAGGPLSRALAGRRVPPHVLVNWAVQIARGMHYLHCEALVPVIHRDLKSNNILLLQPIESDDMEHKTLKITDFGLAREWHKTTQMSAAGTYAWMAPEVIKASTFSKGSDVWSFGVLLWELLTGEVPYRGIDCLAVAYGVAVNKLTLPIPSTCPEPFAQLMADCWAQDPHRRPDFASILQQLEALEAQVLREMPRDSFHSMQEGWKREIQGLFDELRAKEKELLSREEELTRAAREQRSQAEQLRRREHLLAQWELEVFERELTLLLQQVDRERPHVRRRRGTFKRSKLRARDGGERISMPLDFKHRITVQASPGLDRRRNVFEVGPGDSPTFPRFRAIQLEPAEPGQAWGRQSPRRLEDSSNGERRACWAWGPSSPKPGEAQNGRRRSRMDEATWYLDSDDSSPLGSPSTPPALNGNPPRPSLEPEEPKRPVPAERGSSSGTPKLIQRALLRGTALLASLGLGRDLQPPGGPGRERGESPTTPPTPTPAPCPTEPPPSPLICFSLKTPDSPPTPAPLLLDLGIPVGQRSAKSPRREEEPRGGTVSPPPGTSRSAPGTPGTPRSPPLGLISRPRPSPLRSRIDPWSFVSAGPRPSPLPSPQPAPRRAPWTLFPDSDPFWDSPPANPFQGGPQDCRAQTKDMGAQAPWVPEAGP
Chain of Mitogen-activated protein kinase kinase kinase 11 (Homo sapiens) (Q16584 whole entry, looked up): as above

As for `CCSCc1ccc2c(c1)c1c3c(c4c5cc(CSCC)ccc5n5c4c1n2[C@H]1C[C@](O)(C(=O)OC)[C@]5(C)O1)CNC3=O`, the outcome in test [1] and in test [2] was inactive.
Regarding `CCSCc1ccc2c(c1)c1c3c(c4c5cc(CSCC)ccc5n5c4c1n2[C@H]1C[C@](O)(C(=O)NCCOCCOCCOCC(=O)N[C@H](C(=O)N2C[C@@H](O)C[C@H]2C(=O)N[C@@H](C)c2ccc(-c4scnc4C)cc2)C(C)(C)C)[C@]5(C)O1)CNC3=O`, the outcome in test [3], in test [4] and in test [5] was inactive.
